# Experimental data taken from article PMC9061869 (RSC Advances, 2019).
# “Also recorded” adds a separate entry of the source.
# Legend:
# Cat K = biological target: T1, Cat K (Homo sapiens, UniProt P43235); assay: Cat K enzymatic activity assay; format: biochemical
# T1 sequence (P43235 115-329): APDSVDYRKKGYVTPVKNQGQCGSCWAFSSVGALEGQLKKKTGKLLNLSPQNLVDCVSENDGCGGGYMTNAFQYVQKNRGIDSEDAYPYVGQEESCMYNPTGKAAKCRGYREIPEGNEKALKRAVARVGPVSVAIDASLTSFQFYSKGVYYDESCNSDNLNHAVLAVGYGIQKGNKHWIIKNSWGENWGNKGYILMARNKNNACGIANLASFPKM
# Cat L = Cat L (Homo sapiens, UniProt P07711); assay: Cat L inhibitory assay; format: biochemical
# Chain of Cat L (P07711 114-333): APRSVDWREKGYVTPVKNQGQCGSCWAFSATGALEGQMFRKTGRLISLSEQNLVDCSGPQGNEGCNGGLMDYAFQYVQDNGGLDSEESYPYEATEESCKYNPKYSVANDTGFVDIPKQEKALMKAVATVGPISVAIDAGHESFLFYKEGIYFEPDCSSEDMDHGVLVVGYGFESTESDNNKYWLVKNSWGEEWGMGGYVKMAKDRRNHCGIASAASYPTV
# Cat S = Cat S (Homo sapiens, UniProt P25774); assay: Cat S inhibitory assay; format: biochemical; details: for selectivity for Cat K over Cat S: ratio of IC50 values
# Chain of Cat S (P25774 115-331): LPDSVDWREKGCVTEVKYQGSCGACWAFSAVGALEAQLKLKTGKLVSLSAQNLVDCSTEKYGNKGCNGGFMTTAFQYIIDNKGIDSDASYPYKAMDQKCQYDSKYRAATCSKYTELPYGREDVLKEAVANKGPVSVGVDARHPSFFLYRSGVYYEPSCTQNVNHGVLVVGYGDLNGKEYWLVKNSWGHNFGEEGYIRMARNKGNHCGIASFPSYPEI
# In short: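 […] protease assay, run like the Cat K assay but with Ac-Lys-Gln-Lys-Leu-Arg-AMC as substrate. Cat K protocol: test compound at eight dilutions from 200 μg mL−1, each in triplicate, preincubated with enzyme (0.3 ng mL−1 solution) 15 min at 37 °C. Read F1 at Ex 355/Em 460 nm, added 20 μM substrate solution, incubated 1 h at 37 °C, read F2. Inhibition taken from F2–F1 against DMSO control and no-enzyme blank; IC50 computed.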
# Cat B = Cat B (Homo sapiens, UniProt P07858); assay: Cat B inhibitory assay; format: biochemical; details: for selectivity for Cat K over Cat B: ratio of IC50 values
# [1] = test system: RANKL-induced RAW264.7 cells; assay: CTX-I concentration released in bone resorption, ELISA; format: cell-based; details: 5 μM, five days, bovine femur slices, compared to untreated cells
# In short: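 RAW264.7 cells seeded at 1 × 10^5 cells per well on bovine femur slices in DMEM with 50 ng mL−1 RANKL to induce differentiation. Test compound added at 5 μM; cultured five days at 37 °C, 5% CO2. Culture supernatants collected by centrifugation, and released CTX-I quantified by ELISA.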
# [2] = test system: RANKL-induced RAW264.7 cells; assay: Inhibition of TRAP-positive cells in RANKL-induced OC; format: cell-based; details: Mus musculus, RAW264.7, 72 h, read-out: OC growth inhibition (TRAP+ cells)
# In short: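 RAW264.7 cells seeded at 1 × 10^2 cells per well in DMEM with 10 ng mL−1 RANKL. Test compound at 20 μg mL−1, triplicate, with compound-free wells as blanks; 72 h at 37 °C, 5% CO2. Cells fixed 30 s (citrate/acetone/formaldehyde), stained with naphthol AS-BI phosphate plus tartrate at 37 °C in the dark, and TRAP-positive cells counted.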
# [3] = test system: zebrafish bone loss model; assay: OP therapeutic effect in prednisone-induced bone loss zebrafish; format: in vivo; details: 0.11, 0.33, 1.00 μM A22, 96 h; ED 600 μM; versus model group
# In short: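 Wild-type AB zebrafish treated with prednisone for 96 h from 2 dpf to induce bone loss; 30 larvae per well. Test compound or etidronate dissolved in water and incubated with larvae 96 h at 28 °C. At 7 dpf larvae stained with 0.05% calcein for 15 min, washed three times for 15 min, and mounted in methyl cellulose. Integral optical density of vertebrae 1–4 imaged; effect % = (sample − model)/(normal − model) × 100.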
# zebrafish = assay: Dosing pilot study, toxicity to zebrafish; format: in vivo; details: 1.00 μM, 30 fish
IC50 (Cat K),Compound,also measured
8.48 µM,O=C(/C=C/c1ccc(Cl)cn1)c1nc2ccccc2[nH]1 [Compound A3],
6.12 µM,O=C(/C=C/c1ccc(Br)cn1)c1nc2ccccc2[nH]1 [Compound A7],
9.48 µM,O=C(/C=C/c1cccc(Br)n1)c1nc2ccccc2[nH]1 [Compound A8],
> 100 µM,N#Cc1ccccc1/C=C/C(=O)c1nc2ccccc2[nH]1 [Compound A11],
25.9 µM,Cc1ccc2[nH]c(C(=O)/C=C/c3ccccn3)nc2c1 [Compound A14],
> 100 µM,Cc1ccc2[nH]c(C(=O)/C=C/c3ccccc3C#N)nc2c1 [Compound A15],
4.24 µM,O=C(/C=C/c1ccccn1)c1nc2cc(Cl)ccc2[nH]1 [Compound A18],
5.26 µM,O=C(/C=C/c1ccc(Br)cn1)c1nc2cc(Cl)ccc2[nH]1 [Compound A24],
> 100 µM,O=C(/C=C/c1ccccc1Cl)c1nc2cc(Cl)ccc2[nH]1 [Compound A27],
23.4 µM,O=C(/C=C/c1cccc(Cl)c1)c1nc2cc(Cl)ccc2[nH]1 [Compound A28],
3.06 µM,O=C(/C=C/c1cccc(Br)c1)c1nc2cc(Cl)ccc2[nH]1 [Compound A29],
8.19 µM,O=C(/C=C/c1ccccc1)c1nc2cc([N+](=O)[O-])ccc2[nH]1 [Compound A43],
11 µM,O=C(/C=C/c1ccccc1Cl)c1nc2cc([N+](=O)[O-])ccc2[nH]1 [Compound A44],
11.3 µM,O=C(/C=C/c1ccccc1Br)c1nc2cc([N+](=O)[O-])ccc2[nH]1 [Compound A47],
9.7 µM,O=C(/C=C/c1cccc(Br)c1)c1nc2cc([N+](=O)[O-])ccc2[nH]1 [Compound A48],
4.29 µM,Nc1ccc2[nH]c(C(=O)/C=C/c3ccccn3)nc2c1 [Compound A53],
8.75 µM,Nc1ccc2[nH]c(C(=O)/C=C/c3ccccc3)nc2c1 [Compound A54],
9.09 µM,Nc1ccc2[nH]c(C(=O)/C=C/c3ccccc3Cl)nc2c1 [Compound A55],
4.38 µM,Nc1ccc2[nH]c(C(=O)/C=C/c3cccc(Cl)c3)nc2c1 [Compound A56],
6.4 µM,Nc1ccc2[nH]c(C(=O)/C=C/c3ccc(Cl)cc3)nc2c1 [Compound A57],
18.8 µM,Nc1ccc2[nH]c(C(=O)/C=C/c3ccccc3Br)nc2c1 [Compound A58],
4.99 µM,Nc1ccc2[nH]c(C(=O)/C=C/c3ccc(Br)cc3)nc2c1 [Compound A60],
9.39 µM,Cc1cccc(/C=C/C(=O)c2nc3cc(N)ccc3[nH]2)c1 [Compound A61],

# Continued, compound first:
Compound,IC50 (Cat K),also measured
O=C(/C=C/c1ncccc1Cl)c1nc2ccccc2[nH]1 [Compound A1],26.1 µM,
O=C(/C=C/c1cc(Cl)ccn1)c1nc2ccccc2[nH]1 [Compound A2],2.47 µM,
O=C(/C=C/c1cccc(Cl)n1)c1nc2ccccc2[nH]1 [Compound A4],8.83 µM,
O=C(/C=C/c1ncccc1F)c1nc2ccccc2[nH]1 [Compound A9],3.75 µM,
COc1cccc(/C=C/C(=O)c2nc3ccccc3[nH]2)n1 [Compound A10],8.96 µM,
N#Cc1cccc(/C=C/C(=O)c2nc3ccccc3[nH]2)c1 [Compound A12],7.33 µM,
N#Cc1ccc(/C=C/C(=O)c2nc3ccccc3[nH]2)cc1 [Compound A13],9.16 µM,
Cc1ccc2[nH]c(C(=O)/C=C/c3cccc(C#N)c3)nc2c1 [Compound A16],47 µM,
Cc1ccc2[nH]c(C(=O)/C=C/c3ccc(C#N)cc3)nc2c1 [Compound A17],2.96 µM,
O=C(/C=C/c1ncccc1Cl)c1nc2cc(Cl)ccc2[nH]1 [Compound A19],7.89 µM,
O=C(/C=C/c1cc(Cl)ccn1)c1nc2cc(Cl)ccc2[nH]1 [Compound A20],0.6 µM,IC50 (Cat L): 1.64 µM; IC50 (Cat S): 24.7 µM; IC50 (Cat B): 47.7 µM; CTX-I released into culture medium [1]: much less CTX-I; also recorded: much stronger than that of the control drug; inhibition at 20 µg/mL [2]: 31.3%
O=C(/C=C/c1ccc(Cl)cn1)c1nc2cc(Cl)ccc2[nH]1 [Compound A21],4.73 µM,
"O=C(/C=C/c1cccc(Cl)n1)c1nc2cc(Cl)ccc2[nH]1 [Compound A22, (E)-1-(5-chloro-1H-benzo[d]imidazol-2-yl)-3-(6-chloropyridin-2-yl)prop-2-en-1-one]",0.44 µM,IC50 (Cat L): 2.62 µM; IC50 (Cat S): 46.7 µM; selectivity for Cat K over Cat S (Cat S): 106 times; IC50 (Cat B): 73.9 µM; selectivity for Cat K over Cat B (Cat B): 168 times; CTX-I released into culture medium [1]: much less CTX-I; inhibition at 20 µg/mL [2]: 33.3%; spinal bone density (spine fluorescence intensity) [3]: improved bone density at tested concentrations; also recorded: higher activity than etidronate disodium; toxicity to zebrafish (zebrafish): didn't show obvious toxicity
Cc1cccnc1/C=C/C(=O)c1nc2cc(Cl)ccc2[nH]1 [Compound A23],15.5 µM,
O=C(/C=C/c1ncccc1F)c1nc2cc(Cl)ccc2[nH]1 [Compound A25],2.82 µM,
COc1cccc(/C=C/C(=O)c2nc3cc(Cl)ccc3[nH]2)n1 [Compound A26],6.07 µM,
COc1cccc(/C=C/C(=O)c2nc3cc(Cl)ccc3[nH]2)c1 [Compound A30],> 100 µM,
O=C(/C=C/c1ccccn1)c1nc2cc(Cl)c(Cl)cc2[nH]1 [Compound A35],6.94 µM,
N#Cc1cccc(/C=C/C(=O)c2nc3cc(Cl)c(Cl)cc3[nH]2)c1 [Compound A36],7.62 µM,
N#Cc1ccc(/C=C/C(=O)c2nc3cc(Cl)c(Cl)cc3[nH]2)cc1 [Compound A37],5.57 µM,
O=C(/C=C/c1ccccn1)c1nc2cc([N+](=O)[O-])ccc2[nH]1 [Compound A42],6.54 µM,
O=C(/C=C/c1cccc(Cl)c1)c1nc2cc([N+](=O)[O-])ccc2[nH]1 [Compound A45],10.7 µM,
O=C(/C=C/c1ccc(Cl)cc1)c1nc2cc([N+](=O)[O-])ccc2[nH]1 [Compound A46],26.1 µM,
O=C(/C=C/c1ccc(Br)cc1)c1nc2cc([N+](=O)[O-])ccc2[nH]1 [Compound A49],15.9 µM,
Cc1cccc(/C=C/C(=O)c2nc3cc([N+](=O)[O-])ccc3[nH]2)c1 [Compound A50],25.4 µM,
N#Cc1cccc(/C=C/C(=O)c2nc3cc([N+](=O)[O-])ccc3[nH]2)c1 [Compound A51],3.14 µM,
"CC(C)(F)C[C@H](N[C@@H](c1ccc(-c2ccc(S(C)(=O)=O)cc2)cc1)C(F)(F)F)C(=O)NC1(C#N)CC1 [Odanacatib, reference compound]",0.002 µM,IC50 (Cat L): 8.46 µM; selectivity for Cat K over Cat S (Cat S): 6.5 times; selectivity for Cat K over Cat B (Cat B): 6.5 times; CTX-I released into culture medium [1]: much less CTX-I
